Each structure is given as a SMILES string. Activity calls are given as the source filed them.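 How the source made its calls, unless noted: active means viability at or under a set limit in both replicates, limit being median viability minus 3 SD (cut at about 48% in these data, passing the limit was not always enough); inconclusive means at or under the limit in just one replicate; inactive means at or above the limit in both replicates.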

The nature of assay [1]: Her2 expression decrease, cell viability multiplex – SKBR3 breast tumor cells, AlphaScreen, ATP viability, primary screen (AID 461;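 active means Her2 level under about 52% in both replicate screens, with viability over 70% of control, limit read from the data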;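 on Her2 level: lower value means less Her2 protein in the cells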;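 on viability: percent of carrier control wells set as 100% viability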). To be noted: SKBR3 Her2 protein level, 18-24 h, measured here: SKBR3 viability, ATP luminescence, at 10 µM.
The target of assay [2] is Receptor tyrosine-protein kinase erbB-2 (Homo sapiens) (UniProt P04626). The assay is described as above. Conditions: 18-24 h, at 10 µM, stronger effect = lower value.
Receptor tyrosine-protein kinase erbB-2 (Homo sapiens), sequence (P04626 whole entry, looked up): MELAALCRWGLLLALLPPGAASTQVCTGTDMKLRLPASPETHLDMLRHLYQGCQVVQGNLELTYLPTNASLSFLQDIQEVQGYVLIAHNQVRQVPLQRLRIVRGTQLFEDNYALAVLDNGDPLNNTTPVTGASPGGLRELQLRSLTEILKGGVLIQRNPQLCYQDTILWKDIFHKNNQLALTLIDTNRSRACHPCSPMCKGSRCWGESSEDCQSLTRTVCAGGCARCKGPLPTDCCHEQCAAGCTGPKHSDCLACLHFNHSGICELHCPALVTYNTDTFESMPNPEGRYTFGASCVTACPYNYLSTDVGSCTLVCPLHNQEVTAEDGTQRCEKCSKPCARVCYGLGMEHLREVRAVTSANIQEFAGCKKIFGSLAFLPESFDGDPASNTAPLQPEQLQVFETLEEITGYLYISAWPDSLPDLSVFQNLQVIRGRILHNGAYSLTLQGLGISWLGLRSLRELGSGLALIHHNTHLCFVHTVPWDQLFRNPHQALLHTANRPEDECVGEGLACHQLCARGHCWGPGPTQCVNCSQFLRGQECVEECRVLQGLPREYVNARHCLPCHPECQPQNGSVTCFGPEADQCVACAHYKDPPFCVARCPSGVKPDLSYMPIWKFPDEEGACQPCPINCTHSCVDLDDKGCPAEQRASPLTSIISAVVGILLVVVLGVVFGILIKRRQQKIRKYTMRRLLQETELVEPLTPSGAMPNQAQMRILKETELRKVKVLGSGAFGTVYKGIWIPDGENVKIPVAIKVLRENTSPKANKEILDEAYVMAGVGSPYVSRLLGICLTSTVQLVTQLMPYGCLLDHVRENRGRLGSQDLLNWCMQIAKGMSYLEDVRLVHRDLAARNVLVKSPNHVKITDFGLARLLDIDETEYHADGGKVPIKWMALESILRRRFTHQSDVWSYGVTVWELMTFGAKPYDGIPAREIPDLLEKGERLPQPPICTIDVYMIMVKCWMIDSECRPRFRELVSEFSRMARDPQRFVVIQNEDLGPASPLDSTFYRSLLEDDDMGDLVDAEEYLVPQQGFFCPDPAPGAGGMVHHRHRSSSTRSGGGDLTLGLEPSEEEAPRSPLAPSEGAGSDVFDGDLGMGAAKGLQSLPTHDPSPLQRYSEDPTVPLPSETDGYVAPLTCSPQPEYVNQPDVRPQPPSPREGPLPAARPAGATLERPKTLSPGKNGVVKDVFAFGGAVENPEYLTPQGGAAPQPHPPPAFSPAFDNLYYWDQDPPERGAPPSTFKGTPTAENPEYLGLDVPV
Assay [3] is described as follows: reduced viability of SK-BR-3 breast cancer cells – cell-based, 24 h, human, pilot screen (AID 572;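 active means viability at or below 10% of carrier control in both of two separate runs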;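 further: compound exposure lasted between 18 and 24 h rather than exactly 24 h; 100% = carrier-treated control wells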). Conditions: SK-BR-3 viability, CellTiter-Glo luminescence, at 10 µM, stronger effect = lower value.
A short description of assay [4]: HUVEC growth inhibition – cell-based, human, primary screen (AID 575;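 active means viability at or below 30% in both replicate assays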;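 further: 100% = median of untreated cell wells with 0.1% DMSO on each plate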). Conditions: HUVEC proliferation, CellTiter-Glo luminescence, 72 h; at 10 µM; stronger effect = lower value. In a few lines: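 Timing: 72 h treatment at 37 °C; material: HUVEC primary cells; technique: CellTiter-Glo luminescence measuring cellular ATP; controls: vehicle and MePR control wells; measure: percent of median DMSO-control luminescence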

Assay [5] can be described thus: H69AR cell proliferation blockers – human, duplicate replicates, primary screen (AID 580).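 Further: 100% = mean luminescence of untreated wells and 0% = no signal.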 Conditions: H69AR lung tumor cells viability, ATP luminescence, 72 h; at 10 µM; stronger effect = lower value.
Assay [6] in a line: MRP1 drug-resistance reversers in H69AR cells – cell-based, doxorubicin co-treatment, pilot screen (AID 601;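 active means viability loss from added drug above about 55%, and viability with drug at most 40%, in both replicates, limit read from the data, passing the limit was not always enough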). To be noted: CellTiter-Glo, 72 h, at 10 µM; for differential viability (reversal): stronger effect = higher value.
Assay [7] is described as follows: yeast transport mutant growth inhibition pilot in 384-well plates, post-Golgi transport modulator project (AID 636; in the data active means inhibition above about 31%). To be noted: absorbance 615 nm, about 18 h, stronger effect = higher value.
Assay [8] can be described thus: growth suppression of yeast trafficking mutant, preliminary HTS, modulators of trafficking downstream of Golgi apparatus project, 1536-format plate, OD 615 nm (AID 637; in the data active means inhibition above about 30%). To be noted: yeast transport mutant growth, absorbance 615 nm, 18 h; stronger effect = higher value.
The mark [9] stands for this setting: H69AR cells + 2 uM doxorubicin, measured here: viability with 2 uM doxorubicin, stronger effect = lower value.
Setting [10] is: H69AR cells, compound alone cytotoxicity.

What is called viability is a read-out of living cells in per cent, often relative to untreated cells. Usually inhibition stands for the relative decrease from the control value, in per cent. Regarding `Cc1cc(C)cc(N2CCCn3c2nc2c3c(=O)n(CCN3CCOCC3)c(=O)n2C)c1`, the viability in assay [1] is 101%; in assay [3] it was 101% (inactive); in assay [4], 97.2% (inactive); in assay [5], 83.3% (inactive); in assay [6] (setting [9]), 83.3%; in assay [6] (setting [10]), 83.3%. Moreover, in assay [2], the Her2 level is 81% (inactive). Also, in assay [6] (H69AR cells + 2 uM doxorubicin), the differential viability (reversal) was -0.035% (inactive). Further, the values for the inhibition in assay [7] and in assay [8] were -7.2% (inactive) and -3.44% (inactive), respectively.

Consider `CCNCC(O)COCC(O)CNCC` (stereo not given), for which the viability in assay [1] was 88.5%; in assay [3] it was 88.5% (inactive); in assay [4] it was 88.3% (inactive); in assay [5] it was 99.7% (inactive); in assay [6] (setting [9]) it was 94.2%; in assay [6] (setting [10]), 99.7%. Besides, the Her2 level in assay [2] was 86% (inactive). The differential viability (reversal) in assay [6] (H69AR cells + 2 uM doxorubicin) was 5.55% (inactive). Also, the inhibition in assay [7] is -1.03% (inactive); in assay [8], -0.5% (inactive).

Turning to `CCOc1ccc(NCc2nnc(SCC(=O)Nc3cc(C)on3)n2-c2ccccc2OC)cc1`, the viability was 106% in assay [1]; 106% (inactive) in assay [3]; 41.7% (inactive) in assay [4]; 13.1% (active) in assay [5]; 32.1% in assay [6] (setting [9]); 13.1% in assay [6] (setting [10]). For the same compound, the Her2 level in assay [2] was 79% (inactive). In addition, the differential viability (reversal) in assay [6] (H69AR cells + 2 uM doxorubicin) is -19% (inactive). In addition, the inhibition is -4.8% (inactive) in assay [7] and 2.86% (inactive) in assay [8].

With `COc1cccc(OC)c1OCCN1CCN(C(=O)c2ccco2)CC1`, the viability is 86.5% in assay [1]; 86.5% (inactive) in assay [3]; 107% (inactive) in assay [4]; 95.8% (inactive) in assay [5]; 85% in assay [6] (setting [9]); 95.8% in assay [6] (setting [10]). The Her2 level in assay [2] is 88.5% (inactive). Besides, the differential viability (reversal) in assay [6] (H69AR cells + 2 uM doxorubicin) is 10.7% (inactive). For the same compound, the inhibition is -6.85% (inactive) in assay [7] and -4.92% (inactive) in assay [8].

Take `COC(=O)c1c(C#N)c(N)nc2c1CCC2`: the viability in assay [1] was 117%; in assay [3], 117% (inactive); in assay [4], 90.6% (inactive); in assay [5] it was 93.7% (inactive); in assay [6] (setting [9]), 93.1%; in assay [6] (setting [10]), 93.7%. The Her2 level in assay [2] is 97% (inactive). Moreover, the differential viability (reversal) in assay [6] (H69AR cells + 2 uM doxorubicin) is 0.57% (inactive). In addition, the inhibition in assay [7] was -5.2% (inactive); in assay [8] it was -4.13% (inactive).

For the compound `CCOC(=O)C1=C(C)NC(C)=C(C(=O)OCC)C1c1cc(N)ccc1OC(F)F`, the viability is 78.5% in assay [1]; 78.5% (inactive) in assay [3]; 76.6% (inactive) in assay [4]; 111% (inactive) in assay [5]; 106% in assay [6] (setting [9]); 111% in assay [6] (setting [10]). The Her2 level in assay [2] was 108% (inactive). Also, the differential viability (reversal) in assay [6] (H69AR cells + 2 uM doxorubicin) was 4.41% (inactive). The figures for the inhibition in assay [7] and in assay [8] were 0.91% (inactive) and -7.21% (inactive), respectively.

As for `CCOC(=O)c1ccc(COC(=O)CCc2nc3ccccc3[nH]c2=O)o1`, the viability in assay [1] was 92%; in assay [3], 92% (inactive); in assay [4], 100% (inactive); in assay [5], 92.1% (inactive); in assay [6] (setting [9]), 96.2%; in assay [6] (setting [10]) it was 92.1%. In assay [2], the Her2 level was 96.5% (inactive). The differential viability (reversal) in assay [6] (H69AR cells + 2 uM doxorubicin) is -4.18% (inactive). Besides, the inhibition in assay [7] was -1.32% (inactive); in assay [8] it was 5.08% (inactive).

With `O=C(Nc1ccc2c(c1)OCCO2)c1ccco1`, the viability in assay [1] is 83%; in assay [3], 83% (inactive); in assay [4] it was 78.7% (inactive); in assay [5], 86.5% (inactive); in assay [6] (setting [9]), 79.7%; in assay [6] (setting [10]), 86.5%. Also, the Her2 level in assay [2] is 106% (inactive). Moreover, the differential viability (reversal) in assay [6] (H69AR cells + 2 uM doxorubicin) was 6.8% (inactive). The inhibition in assay [7] was 2.47% (inactive); in assay [8] it was -5.08% (inactive).

With `Cn1c(=O)c2c(ncn2CC(O)CNc2ccc(Cl)cc2)n(C)c1=O` (stereo not given), the viability in assay [1] is 91%; in assay [3] it was 91% (inactive); in assay [4] it was 79.6% (inactive); in assay [5], 89.9% (inactive); in assay [6] (setting [9]) it was 89.5%; in assay [6] (setting [10]) it was 89.9%. Further, the Her2 level in assay [2] was 103% (inactive). In addition, the differential viability (reversal) in assay [6] (H69AR cells + 2 uM doxorubicin) is 0.365% (inactive). Also, the inhibition was -0.53% (inactive) in assay [7] and -5.71% (inactive) in assay [8].

Regarding `O=C(Nc1ccc(CN2CCCCC2)cc1)c1ccc2c(c1)OCO2`, the viability was 80.5% in assay [1]; 80.5% (inactive) in assay [3]; 98.8% (inactive) in assay [4]; 91.6% (inactive) in assay [5]; 79.7% in assay [6] (setting [9]); 91.6% in assay [6] (setting [10]). Moreover, in assay [2], the Her2 level was 75% (inactive). In addition, the differential viability (reversal) in assay [6] (H69AR cells + 2 uM doxorubicin) is 11.9% (inactive). For the same compound, the inhibition in assay [7] was -2.5% (inactive); in assay [8], -4.44% (inactive).

With `O=C(CSc1nnc(-c2c[nH]c3ccccc23)o1)N(Cc1ccccc1)c1ccc(F)cc1`, the viability in assay [1] is 100%; in assay [3] it was 100% (inactive); in assay [4], 65.9% (inactive); in assay [5], 82.4% (inactive); in assay [6] (setting [9]), 96.6%; in assay [6] (setting [10]), 82.4%. Further, the Her2 level in assay [2] is 102% (inactive). Also, the differential viability (reversal) in assay [6] (H69AR cells + 2 uM doxorubicin) is -14.3% (inactive). In addition, the inhibition was 2.53% (inactive) in assay [7] and 7.7% (inactive) in assay [8].

For `Cc1ccccc1NS(=O)(=O)c1cc(S(C)(=O)=O)ccc1Cl`, the viability in assay [1] is 96%; in assay [3], 96% (inactive); in assay [4] it was 110% (inactive); in assay [5], 94.4% (inactive); in assay [6] (setting [9]) it was 91.3%; in assay [6] (setting [10]), 94.4%. The Her2 level in assay [2] was 98.5% (inactive). Moreover, in assay [6] (H69AR cells + 2 uM doxorubicin), the differential viability (reversal) was 3.12% (inactive). Moreover, the inhibition in assay [7] was -2.4% (inactive); in assay [8], -4.29% (inactive).

For the compound `CCOC(=O)c1[nH]c2ccc(OC)cc2c1NC(=O)CCN1CCC(C)CC1`, the viability was 101% in assay [1]; 101% (inactive) in assay [3]; 94.1% (inactive) in assay [4]; 96.8% (inactive) in assay [5]; 97.2% in assay [6] (setting [9]); 96.8% in assay [6] (setting [10]). The Her2 level in assay [2] was 94.5% (inactive). Moreover, the differential viability (reversal) in assay [6] (H69AR cells + 2 uM doxorubicin) is -0.37% (inactive). Further, the results for the inhibition in assay [7] and in assay [8] were -3.12% (inactive) and -8.73% (inactive), respectively.

For `Clc1ccc(-n2ncc3c(NCCCn4ccnc4)ncnc32)cc1`, the viability in assay [1] was 87%; in assay [3] it was 87% (inactive); in assay [4], 91.2% (inactive); in assay [5] it was 93.5% (inactive); in assay [6] (setting [9]), 82.2%; in assay [6] (setting [10]), 93.5%. Besides, the Her2 level in assay [2] is 76.5% (inactive). Also, the differential viability (reversal) in assay [6] (H69AR cells + 2 uM doxorubicin) was 11.3% (inactive). The inhibition in assay [7] was -5.6% (inactive); in assay [8] it was 3.39% (inactive).

The values above are taken from PubChem BioAssay.
